For orientation: solubility means how much of the substance goes into solution per volume. As a reminder, the IC50 is the concentration needed to halve the response being measured. For orientation: clearance means the rate of elimination divided by the concentration. A low value points to inefficient removal.

Data set [1] can be described thus: Aqueous solubility of the compound. Format: physicochemical. The procedure, abridged:
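Aqueous solubility measured at pH 2.3, 6.1, 7.3 and 8.5, in µg/mL.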

In data set [2] the target is Human immunodeficiency virus type 1 integrase (Human immunodeficiency virus 1, UniProt Q7ZJM1). Description: Inhibition of HIV1 integrase strand transfer activity.
Human immunodeficiency virus type 1 integrase, sequence (Q7ZJM1 whole entry): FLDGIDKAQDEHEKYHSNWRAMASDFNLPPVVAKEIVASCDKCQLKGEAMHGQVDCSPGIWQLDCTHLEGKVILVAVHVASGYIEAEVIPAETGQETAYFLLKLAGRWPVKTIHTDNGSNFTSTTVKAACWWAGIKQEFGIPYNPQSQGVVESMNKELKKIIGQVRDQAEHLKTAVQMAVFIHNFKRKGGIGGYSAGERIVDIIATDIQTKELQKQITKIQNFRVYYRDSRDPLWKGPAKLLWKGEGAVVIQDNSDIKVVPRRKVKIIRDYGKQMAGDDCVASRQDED
The nature of data set [3]: Clearance in Sprague-Dawley rat at 1 mg/kg, iv after 4 hrs. Format: ADME, organism-based. The conditions noted are these: in vivo. The procedure, abridged:
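Male Sprague-Dawley rats given 1 mpk IV in PEG400/ethanol (90:10); blood sampled at 5 and 30 min and 1, 2 and 4 h post-dose; clearance from plasma profile.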

With `O=C(NCc1ccc(F)cc1N1CCCCS1(=O)=O)c1nc2n(c(=O)c1O)CCCC21CCCC1`, the solubility in data set [1] is at most 5 µg/mL. In addition, it took 5 nM to reach half-maximal inhibition in data set [2] (IC50).

In the case of `Cc1cc(F)ccc1CNC(=O)c1nc2n(c(=O)c1O)CCOC2(C)C`, the IC50 in data set [2] came out at 2 nM.

On to `Cc1cc(CNC(=O)c2nc3n(c(=O)c2O)CCOC3(C)C)ccc1F`, for which, in data set [3], the clearance was determined as 11 mL/min/kg. The IC50 in data set [2] stood at 3 nM.

For `O=C(NCc1ccc(F)cc1)c1nc2n(c(=O)c1O)CCCC21CCCC1`, the clearance in data set [3] turned out to be 18 mL/min/kg. This compound had a solubility in data set [1] of at most 5 µg/mL. In data set [2], this compound returned a 50% inhibitory concentration (IC50) of 3 nM.
